PAFAH1B2 FP inh = PAFAH1B2 enzyme inhibitors, primary screen, biochemical, fluorescence polarization, human; Platelet-activating factor acetylhydrolase IB subunit alpha2 (Homo sapiens), P68402; recombinant PAFAH1B2, FP-rhodamine activity probe; inhibition, % at 3.39 µM; 1.2% of 340,000 active; AID 492953, 2010;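 active = inhibition above the mean of all tested compounds plus 3 SD, cut at about 24% in these data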;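 note: 0% = enzyme with DMSO and 100% = wells lacking PAFAH1B2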
PAFAH2 FP inh = PAFAH2 enzyme inhibitors, primary screen, biochemical, fluorescence polarization, human; recombinant PAFAH2, FP-rhodamine activity probe; inhibition, % at 3.39 µM; 0.99% of 340,000 active; Platelet-activating factor acetylhydrolase 2, cytoplasmic (Homo sapiens), Q99487;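 active = inhibition above the mean over all tested compounds plus 3 SD, cut at about 30% in these data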;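 note: inhibitors block probe labeling of enzyme so polarization drops; 0% = enzyme with DMSO and 100% = wells lacking PAFAH2 protein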
Apaf1 inhib = inhibitors of human Apaf-1 apoptosome, primary screen, biochemical, DEVD-Rh110 fluorescence, uHTS; inhibition, % at 20 µM; 0.71% of 330,000 active; Apoptotic protease-activating factor 1 (Homo sapiens), O14727; reconstituted apoptosome caspase-3 activity; active = inhibition of at least 40% at 20 µM;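 note: plate controls were DMSO wells for no effect and DEVD-CHO caspase inhibitor wells for full effect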
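Material: reconstituted apoptosome with Apaf-1, cytochrome c, caspase-9, procaspase-3, dATP; medium: pH 7.5 Hepes buffer with CHAPS, BSA, DTT; also added: cytochrome c and DEVD-Rh110 substrate; timing: 30 min plus 50 min, RT; signal: Rh110 fluorescence intensity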
pPAFAH FP inh = pPAFAH enzyme inhibitors, primary screen, biochemical, fluorescence polarization, human | recombinant pPAFAH, FP-rhodamine probe fluorescence polarization | AID 463082, 2010 | inhibition, % at 3.39 µM | Platelet-activating factor acetylhydrolase (Homo sapiens), Q13093 | 1.5% of 330,000 active;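 active = inhibition above the mean inhibition across the screen plus 3 SD, cut at about 25% in these data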;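 note: inhibitors block binding of the rhodamine activity-based probe so polarization drops; 0% = enzyme with DMSO and 100% = wells lacking pPAFAH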
Target sequence (Q13093 whole entry, looked up): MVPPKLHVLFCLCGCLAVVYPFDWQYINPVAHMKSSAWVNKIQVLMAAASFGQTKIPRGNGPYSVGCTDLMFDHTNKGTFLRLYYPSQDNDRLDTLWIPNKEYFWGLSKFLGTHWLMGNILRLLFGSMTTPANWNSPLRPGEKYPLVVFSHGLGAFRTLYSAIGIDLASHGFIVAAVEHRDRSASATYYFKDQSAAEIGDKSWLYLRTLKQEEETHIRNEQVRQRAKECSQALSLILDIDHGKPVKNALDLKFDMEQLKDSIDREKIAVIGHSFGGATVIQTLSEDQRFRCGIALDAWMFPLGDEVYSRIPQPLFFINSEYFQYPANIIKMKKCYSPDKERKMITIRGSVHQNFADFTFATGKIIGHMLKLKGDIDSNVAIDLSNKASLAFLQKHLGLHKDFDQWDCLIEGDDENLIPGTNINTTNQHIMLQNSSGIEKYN
PAFAH1B3 FP inh = PAFAH1B3 enzyme inhibitors, primary screen, biochemical, fluorescence polarization, human; recombinant PAFAH1B3, FP-rhodamine probe; inhibition, % at 3.39 µM; 0.28% of 340,000 active;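 active = inhibition above the screen-wide average of all tested compounds plus 3 SD, cut at about 25% in these data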;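 note: 0% = enzyme with DMSO only and 100% = wells lacking PAFAH1B3 protein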
Target sequence (Q15102 whole entry, looked up): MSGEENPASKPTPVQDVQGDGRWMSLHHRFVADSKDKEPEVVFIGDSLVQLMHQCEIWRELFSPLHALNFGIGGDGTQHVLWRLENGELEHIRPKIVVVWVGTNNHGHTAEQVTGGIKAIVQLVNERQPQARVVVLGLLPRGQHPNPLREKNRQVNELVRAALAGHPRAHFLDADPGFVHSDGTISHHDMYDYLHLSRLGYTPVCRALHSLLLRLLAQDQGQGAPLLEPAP
* marks the source's active call; other numbers are inactive results; / = no result given. Hits are enriched below; roughly 3.1% of the tested compounds scored in any of these assays.

SMILES | PAFAH1B2 FP inh | PAFAH2 FP inh | Apaf1 inhib | pPAFAH FP inh | PAFAH1B3 FP inh
O=C(Cc1c(C(=O)O)[nH]c2ccccc12)NCCN1CCN(c2cccc(Cl)c2)CC1 | 24.8* | 0.6 | 7.8 | 4.5 | 9.3
CCC(Oc1ccccc1)C(=O)Nc1nnc(S(=O)(=O)Nc2ccccc2)s1 (configuration not stated) | 8.1 | 0.6 | 10.7 | 32.6* | -0.2
O=c1cc(CO)occ1OCc1ccccc1 | 8.6 | 5.3 | -2.4 | 0.1 | 8.5
CN(Cc1ccccc1)C(=O)Cn1c(=O)c2cccn2c2cccnc21 | 1.1 | 2.4 | 2.4 | 1.2 | 6.4
CCOc1ccc(NC(=S)NC(=O)/C=C/c2ccco2)cc1 | -2.0 | -1.5 | 7.9 | 10.7 | 8.1
CCc1ccc2oc(=O)cc(CN(C)Cc3ccccc3)c2c1 | 37.7* | -8.7 | 29.0 | -0.1 | 2.9
Cc1ccc2c(c1)N(CC(=O)NCC1CCCO1)C(=O)C(C(C)C)O2 (configuration not stated) | 0.9 | 0.7 | -1.2 | 8.1 | 3.7
COCCCNC(=O)C(=O)NC1CCCCC1C (configuration not stated) | 4.2 | 6.5 | -1.3 | 25.9* | 13.0
COC(=O)c1sccc1NS(=O)(=O)c1ccccc1 | 2.5 | 1.2 | -0.3 | 3.2 | 5.1
Cc1ccccc1Nc1cc2ccccc2c(=O)[nH]1 | 8.6 | 10.4 | 95.8* | 3.8 | 54.2*
Cc1ccc(S(=O)(=O)N2[C@@H](c3ccc(F)cc3)C(C(=O)O)=CC[C@H]2c2cccs2)cc1 | 29.7* | 0.2 | 15.5 | 5.5 | -8.2
CCC1CCCCN1S(=O)(=O)c1ccc(NC(=O)c2nc(S(C)(=O)=O)ncc2Cl)cc1 (configuration not stated) | -10.9 | -15.9 | 22.8 | -8.0 | -34.0
Cc1ccc(NC(=S)NNC(=O)c2ccc(N3CCOCC3)c([N+](=O)[O-])c2)cc1C | 3.6 | 11.7 | -6.6 | 25.9* | 13.5
CCc1ccc(C2CC(c3ccc(F)cc3)Nc3nc(N)nn32)cc1 (configuration not stated) | 5.5 | -4.9 | 7.9 | -0.7 | 6.8
COC(=O)CCC(=O)OC1(C)C(=O)C=C2C=C(C3CC3)N(C(CO)CO)C=C2C1=O (configuration not stated) | 4.4 | 6.5 | 32.9 | 6.5 | -1.7
CCCCOC(=O)Cn1c(=O)n(CC(=O)OCCCC)c2ccccc21 | 0.4 | 2.6 | -0.9 | 5.5 | 5.4
O=S(=O)(Nc1cccc(-c2cn3ccsc3n2)c1)c1ccc(F)cc1 | 7.2 | 4.7 | 5.6 | 32.2* | 14.3
COc1cc(/C=C2\S/C(=N/S(=O)(=O)c3ccc(C)cc3)NC2=O)c([N+](=O)[O-])cc1OC | 15.4 | 0.6 | 19.1 | 14.3 | 14.8
COc1ccccc1N1CCN(C(=O)Cc2c(C(=O)O)[nH]c3ccc(Cl)cc23)CC1 | 7.0 | 7.5 | 3.4 | 6.1 | 7.6
CCCCCCNCC(=O)N1CCC(Cc2ccccc2)CC1 | 2.9 | -2.6 | 10.6 | -1.3 | 5.8
COc1ccc(CCN2CCC(Nc3nc4ccccc4n3Cc3ccc(F)cc3)CC2)cc1 | -0.7 | 4.7 | 55.5* | 3.5 | 7.8
N#CCCN(C(=O)COC(=O)Cc1ccc(Br)cc1)c1ccccc1 | 27.4* | 1.7 | -3.1 | 15.1 | 11.6
C#CCN1c2ccccc2Sc2cccnc21 | 10.4 | 7.0 | 3.6 | 9.7 | 14.6
COc1ccc(NS(=O)(=O)c2cccc(C(=O)NCC3(N(C)C)CCCCC3)c2)cc1 | -4.7 | -5.4 | -4.5 | 29.5* | 6.2
OCCCNc1cc(-c2ccccc2)nc2cc(-c3ccc(F)cc3)nn12 | 26.2* | -10.1 | 24.8 | 3.6 | 5.5
SMILES | PAFAH1B2 FP inh | PAFAH2 FP inh | Apaf1 inhib | pPAFAH FP inh | PAFAH1B3 FP inh
CC(=O)Nc1ccc(NC(=O)CCC(=O)OCC(=O)c2ccc(F)cc2)cc1 | 1.7 | -1.8 | -13.5 | 0.5 | 11.9
Cc1ccc(S(=O)(=O)Oc2ccc(/C=N/NC(=O)c3nn(C)cc3Cl)cc2)cc1 | 21.3 | -0.8 | 22.6 | -4.0 | 0.4
O=C(CCN1C(=O)C2CCCCC2C1=O)N1CCN(S(=O)(=O)c2ccccc2)CC1 (configuration not stated) | 6.4 | -2.2 | -0.9 | 3.4 | 5.7
CCN(CC)C(=O)COC(=O)c1cc(-c2ccco2)nc2ccccc12 | 2.6 | 17.3 | / | / | 8.2
Cc1nnc(SCC(=O)N(Cc2ccccc2)C(C)(C)C)[nH]c1=O | 24.9* | 3.5 | 1.9 | 0.1 | 6.5
Cc1cccc(NC(=S)NCCSc2ccc(Cl)cc2)c1 | 27.6* | 3.3 | 8.9 | 3.9 | -3.6
Cc1cc2c(SCC(=O)Nc3cccc(O)c3)ncnc2s1 | 13.4 | 25.1 | / | / | 17.4
COc1ccc(OC)c(NC(=O)CCNS(=O)(=O)c2ccc3c(c2)oc(=O)n3C)c1 | 2.6 | -3.1 | -3.6 | 4.2 | -4.8
Cc1cccc(N2CCN(C(=O)C3CCC(=O)N(C4CC4)C3)CC2)c1C (configuration not stated) | 2.3 | 1.4 | -2.0 | 1.9 | 1.4
O=C(CN1CCN(S(=O)(=O)c2ccc(Cl)cc2)CC1)c1ccc(O)c(O)c1 | 33.2* | 4.2 | 1.6 | 16.0 | 6.2
O=S(=O)(Nc1cccnc1)c1ccc(Cl)c(C(F)(F)F)c1 | 25.8* | -4.3 | 1.8 | 4.4 | 13.4
CC(CC(=O)NCCc1ccc(Cl)cc1)S(=O)(=O)c1ccc2c(c1)NC(=O)CO2 (configuration not stated) | 30.2* | 4.4 | -2.4 | 4.3 | 3.3
CC(=O)c1cc2c(cc1NC(=O)CN1Cc3ccccc3C1=O)OCO2 | 3.9 | -3.7 | 9.6 | 1.2 | 3.8
Cc1oc2c(cc(NS(=O)(=O)c3ccc(F)cc3)c3ccccc32)c1C(=O)O | 2.6 | 5.8 | 36.1 | 19.7 | 3.4
COC(=O)c1ccc(CNC(=O)COC(=O)CCC2CCCC2)cc1 | 1.1 | -1.4 | 7.4 | 24.6* | -4.8
CCOc1ccccc1NC(=O)CN1CCC(NC(=O)Nc2ccccc2)CC1 | 2.7 | 7.5 | 11.9 | 1.5 | 4.2
COc1ccc(OC)c(C2C3=C(CC(C)(C)CC3=O)Nc3nnnn32)c1 (configuration not stated) | -2.0 | -1.4 | 0.6 | 28.6* | 10.1
COC(=O)c1[nH]c(=O)c2ccccc2c1O | -1.2 | 2.3 | 91.1* | 2.8 | 8.2
CC(C)C(=O)Nc1cccc(-c2cn3ccsc3n2)c1 | 0.7 | -2.4 | 67.1* | 3.7 | 6.3
COc1ccc(Cl)cc1NS(=O)(=O)c1ccc(S(=O)(=O)N2CCCC2)cc1 | 25.1* | -7.2 | -8.1 | 1.8 | 1.5
CCCc1cc(=O)oc2cc(C)cc(OCC(=O)NC(Cc3ccc(Cl)cc3)C(=O)O)c12 (configuration not stated) | 27.1* | -7.5 | -0.6 | 5.8 | 3.0
O=C(c1ccccc1F)N1CCN(Cc2cccc(Cl)c2)CC1 | 3.5 | 6.0 | 1.1 | 28.9* | 3.2
COc1cc(-c2nc(-c3ccccc3)c(-c3cccs3)[nH]2)cc(OC)c1O | 17.2 | 20.2 | 9.4 | 32.4* | 15.2
CC1CCCCC1NC(=O)C(=O)NCC1CCCO1 (configuration not stated) | -0.6 | 0.0 | -9.7 | 3.2 | 12.7
CN(C)S(=O)(=O)c1ccc(Cl)c(NC(=O)COC(=O)CCC2CCCCC2)c1 | 5.4 | 37.7* | 20.6 | 25.2* | 1.6
N/C(=N\OC(=O)CCCOc1ccccc1)c1ccc(Br)cc1 | 80.8* | 3.6 | 15.9 | -0.5 | 2.8
Cc1[nH]n(-c2ncc(-c3ccc(Cl)cc3)s2)c(=O)c1C(c1ccc(Cl)cc1)C(C#N)C#N (configuration not stated) | 7.4 | 25.2 | 21.1 | 28.5* | 13.1

Screening data deposited in PubChem BioAssay by several laboratories.
